Legend:
[1] = tested on: K562; assay: Cytotoxicity against human K562 cells after 48 hrs by MTT assay; assay type: functional, cell-based; details: K562, 48 h
Summary of the method: (§1)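 MTT viability in parental K562 and P-gp-overexpressing K562/A02 cells. Compound alone at a concentration series gives the IC50. Mean ± SD of three independent tests.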

[2] = tested on: K562; assay: Resistance index, ratio of IC50 for human K562/A02 cells to IC50 for human K562 cells; assay type: functional
Summary of the method: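 Adriamycin IC50 measured by MTT in K562/A02 and in parental K562 cells. Fold resistance is the ratio of the resistant-line IC50 to the sensitive-line IC50. Mean ± SD of three independent tests.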

[3] = tested on: K562/A02; assay: Cytotoxicity against human K562/A02 cells overexpressing P-gp after 48 hrs by MTT assay; assay type: functional, cell-based; details: K562/A02, 48 h; summary of the method: as §1
[4] = tested on: K562/A02; assay: (§2) Cytotoxicity against human K562/A02 cells assessed as cell survival at 5 uM after 48 hrs by MTT assay relative to control; assay type: cell-based; details: k562/a02, 48 h, 5 µM
Summary of the method: (§3)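 MTT viability assay in P-gp-overexpressing, ADM-resistant K562/A02 cells, alongside parental K562. […] Values are mean ± SD of three independent tests.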

[5] = target: T1, ATP-dependent translocase ABCB1 (Homo sapiens, UniProt P08183); assay: Inhibition of ABCB1 in human K562/A02 cells assessed as potentiation of adriamycin-mediated cytotoxicity by measuring reduction in ADR IC50 at 5 uM after 48 hrs by MTT assay relative to control; assay type: cell-based
Summary of the method: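 K562/A02 cells exposed to a series of adriamycin concentrations with modulator at 5.0 µM; 0.1% DMSO as solvent control. IC50 read by MTT. Reversal fold = IC50 without inhibitor / IC50 with inhibitor. Mean ± SD of three independent tests.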

[6] = target: T1, ATP-dependent translocase ABCB1; assay: Substrate activity at ABCB1 ATPase in human ABCB1 membrane fraction assessed as increase in ATPase activity at 50 uM preincubated with compound followed by addition of MgATP measured after 1 hr by luciferase reporter gene assay relative to control; assay type: cell membranes
[7] = target: T1, ATP-dependent translocase ABCB1; assay: Inhibition of ABCB1 in human K562/A02 cells assessed as increase in intracellular Rh123 accumulation at 5 uM up to 90 mins by flow cytometry; assay type: cell-based; details: 1.5 h
Summary of the method: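 K562/A02 cells treated with 5.0 µM modulator; Rh123-associated mean fluorescence intensity read by flow cytometry at 5, 10, 25, 30, 60 and 90 min. Untreated cells as negative control. Mean ± SD of three experiments.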

[8] = as §2; assay type: cell-based; details: K562/A02 cells, read-out: Survival; summary of the method: as §3
[9] = Inhibition of CYP3A4 in rat liver microsomes assessed as 6beta-hydroxytestosterone formation using testosterone as substrate by reverse-phase HPLC analysis; assay type: ADME

T1 sequence (P08183 whole entry): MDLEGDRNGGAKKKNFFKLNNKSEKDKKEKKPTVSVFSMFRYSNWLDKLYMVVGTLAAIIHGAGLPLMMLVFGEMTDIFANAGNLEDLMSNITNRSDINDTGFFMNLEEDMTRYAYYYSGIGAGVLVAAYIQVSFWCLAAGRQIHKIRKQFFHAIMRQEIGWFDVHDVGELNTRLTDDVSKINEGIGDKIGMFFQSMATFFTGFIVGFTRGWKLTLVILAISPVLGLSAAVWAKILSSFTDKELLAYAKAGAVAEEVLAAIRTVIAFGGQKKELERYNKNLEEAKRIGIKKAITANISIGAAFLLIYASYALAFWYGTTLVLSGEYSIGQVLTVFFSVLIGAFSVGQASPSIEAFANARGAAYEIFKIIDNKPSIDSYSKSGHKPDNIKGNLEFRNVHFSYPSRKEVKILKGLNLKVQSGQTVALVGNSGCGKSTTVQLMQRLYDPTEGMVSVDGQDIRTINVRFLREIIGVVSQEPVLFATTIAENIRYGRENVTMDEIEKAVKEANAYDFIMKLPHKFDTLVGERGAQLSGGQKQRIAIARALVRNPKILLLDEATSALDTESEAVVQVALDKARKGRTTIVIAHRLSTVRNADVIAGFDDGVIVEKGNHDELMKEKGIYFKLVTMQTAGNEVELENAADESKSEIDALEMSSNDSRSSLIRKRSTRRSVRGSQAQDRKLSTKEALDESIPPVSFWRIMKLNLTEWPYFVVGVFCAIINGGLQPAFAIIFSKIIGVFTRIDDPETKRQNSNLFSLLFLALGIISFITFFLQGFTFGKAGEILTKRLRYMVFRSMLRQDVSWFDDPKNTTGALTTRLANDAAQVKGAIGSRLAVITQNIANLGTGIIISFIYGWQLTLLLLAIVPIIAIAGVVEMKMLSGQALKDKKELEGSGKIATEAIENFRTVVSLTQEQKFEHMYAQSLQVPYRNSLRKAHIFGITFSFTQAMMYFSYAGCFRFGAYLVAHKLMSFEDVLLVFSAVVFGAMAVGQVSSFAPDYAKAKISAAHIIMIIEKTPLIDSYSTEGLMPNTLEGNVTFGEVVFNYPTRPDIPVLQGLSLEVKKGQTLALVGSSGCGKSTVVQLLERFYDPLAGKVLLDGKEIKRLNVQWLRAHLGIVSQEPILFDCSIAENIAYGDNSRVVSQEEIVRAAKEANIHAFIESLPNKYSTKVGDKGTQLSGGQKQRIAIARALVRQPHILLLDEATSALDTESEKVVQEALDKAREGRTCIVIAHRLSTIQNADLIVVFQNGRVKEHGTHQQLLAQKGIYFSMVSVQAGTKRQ

fold change (FC) [6] | inhibition (INH) [7] | Structure (SMILES) | IC50 [1] | Ratio IC50 [2] | IC50 [3] | Activity [4] | fold change (FC) [5] | viability at 48 h, 5 µM [8] | inhibition (INH) [9]
– | – | COc1cccc2c1C(=O)c1c(O)c3c(c(O)c1C2=O)C[C@@](O)(C(=O)CO)C[C@@H]3O[C@H]1C[C@H](N)[C@H](O)[C@H](C)O1.Cl [DOXORUBICIN HYDROCHLORIDE] | 0.51 to 0.58 µM | 105.8 | 54 to 56.8 µM | – | – | – | –
– | – | O=C(c1cccnc1NCc1ccncc1)N(Cc1ccccc1)Cc1ccccc1 | 76.4 µM | – | 82.2 µM | Non-Toxic | 10.14 | – | –
2.56 | Active | COc1ccc(CCN(C)CCCC(C#N)(c2ccc(OC)c(OC)c2)C(C)C)cc1OC (stereo unspecified) | 36.7 to 37.3 µM | – | 31.3 to 33.6 µM | – | – | – | –
– | – | COc1cc2c(cc1OC)C(c1ccccc1)N(C(=O)c1cccnc1NCc1ccncc1)CC2 (stereo unspecified) | > 100 µM | – | > 100 µM | Non-Toxic | 2.96 | – | –
– | – | O=C(c1cccnc1NCc1ccncc1)N1CCC(N2CCCCC2)CC1 | 51.4 µM | – | > 100 µM | – | 1.2 | > 90% | –
– | – | O=C(Nc1ccc2c(c1)Cc1ccccc1-2)c1cccnc1NCc1ccncc1 | 70 µM | – | > 100 µM | Non-Toxic | 13.65 | – | –
– | – | O=C(Nc1ccc(F)c(Cl)c1)c1cccnc1NCc1ccncc1 | 78.9 µM | – | 27.9 µM | – | 6.6 | > 90% | –
– | – | CN1CCN(c2ccc(NC(=O)c3cccnc3NCc3ccncc3)cc2)CC1 | > 100 µM | – | > 100 µM | – | 4.93 | > 90% | –
– | – | O=C(NC(c1ccccc1)c1ccccc1)c1cccnc1NCc1ccncc1 | > 100 µM | – | > 100 µM | Non-Toxic | 3.94 | – | –
– | – | COc1cc2c(cc1OC)C(Cc1cccc3ccccc13)N(C(=O)c1cccnc1NCc1ccncc1)CC2 (stereo unspecified) | > 100 µM | – | > 100 µM | Non-Toxic | 2.51 | – | –
– | – | O=C(NCc1ccncc1)c1cccnc1NCc1ccncc1 | > 100 µM | – | > 100 µM | – | 7.92 | > 90% | –
– | – | O=C(NC1CCCc2ccccc21)c1cccnc1NCc1ccncc1 (stereo unspecified) | 66.1 µM | – | > 100 µM | – | 4.24 | > 90% | –
– | – | COc1cc(NC(=O)c2cccnc2NCc2ccncc2)cc(OC)c1OC | > 100 µM | – | > 100 µM | – | 3.51 | > 90% | –
– | – | CN1CCN(CCc2ccc(NC(=O)c3cccnc3NCc3ccncc3)cc2)CC1 | > 100 µM | – | > 100 µM | Non-Toxic | 2.04 | – | –
– | – | COc1ccc(NC(=O)c2cccnc2NCc2ccncc2)cc1Cl | > 100 µM | – | > 100 µM | – | 5.29 | > 90% | –
– | – | O=C(Nc1cccc2ccccc12)c1cccnc1NCc1ccncc1 | > 100 µM | – | > 100 µM | – | 7.74 | > 90% | –
– | – | Cc1cccc(Cl)c1NC(=O)c1cnc(NC(=O)c2cccnc2NCc2ccncc2)s1 | 57.7 µM | – | 86 µM | Non-Toxic | 7.95 | – | –
– | – | CC(C)(C)c1ccc(NC(=O)c2cccnc2NCc2ccncc2)cc1 | > 100 µM | – | > 100 µM | – | 4.27 | > 90% | –

fold change (FC) [6] | inhibition (INH) [7] | Structure (SMILES) | IC50 [1] | Ratio IC50 [2] | IC50 [3] | Activity [4] | fold change (FC) [5] | viability at 48 h, 5 µM [8] | inhibition (INH) [9]
– | – | CC(=O)N1CCN(c2ccc(OCC3COC(Cn4ccnc4)(c4ccc(Cl)cc4Cl)O3)cc2)CC1 (stereo unspecified) [KETOCONAZOLE] | – | – | – | – | – | – | Dose-dependent effect
– | – | COc1ccc(CCNC(=O)c2cccnc2NCc2ccncc2)cc1OC | > 100 µM | – | > 100 µM | – | 16.6 | > 90% | –
– | – | COc1cc2c(cc1OC)C(c1ccco1)N(C(=O)c1cccnc1NCc1ccncc1)CC2 (stereo unspecified) | > 100 µM | – | > 100 µM | Non-Toxic | 1.52 | – | –
– | – | O=C(Nc1ccc(-c2ccccc2)cc1)c1cccnc1NCc1ccncc1 | 17 µM | – | 27.9 µM | – | 12.69 | > 90% | –
– | – | COc1cc2c(cc1OC)CN(C(=O)c1cccnc1NCc1ccncc1)CC2 | 72.5 µM | – | 85.7 µM | Non-Toxic | 17.97 | – | –
– | – | O=C(Nc1ccc(N2CCCCC2)cc1)c1cccnc1NCc1ccncc1 | > 100 µM | – | > 100 µM | – | 5.21 | > 90% | –
– | – | O=C(Nc1ccc(N2CCOCC2)cc1)c1cccnc1NCc1ccncc1 | > 100 µM | – | > 100 µM | – | 18.8 | > 90% | –
– | – | COc1cccc(-c2nnc(NC(=O)c3cccnc3NCc3ccncc3)s2)c1 | 39.5 µM | – | > 100 µM | – | 4.6 | > 90% | –
– | – | COc1ccc(C2c3cc(OC)c(OC)cc3CCN2C(=O)c2cccnc2NCc2ccncc2)cc1OC (stereo unspecified) | > 100 µM | – | > 100 µM | Non-Toxic | 3.44 | – | –
– | – | O=C(Nc1ccc(OC(F)(F)F)cc1)c1cccnc1NCc1ccncc1 | 24.2 µM | – | 28.7 µM | – | 8.42 | > 90% | –
– | – | COc1cc2c(cc1OC)C(C(C)(C)C)N(C(=O)c1cccnc1NCc1ccncc1)CC2 (stereo unspecified) | > 100 µM | – | > 100 µM | Non-Toxic | 2.66 | – | –
– | – | O=C(c1ccccc1)c1ccccc1NC(=O)c1cccnc1NCc1ccncc1 | > 100 µM | – | > 100 µM | Non-Toxic | 1.28 | – | –
– | – | O=C(NCCc1cccs1)c1cccnc1NCc1ccncc1 | > 100 µM | – | > 100 µM | – | 1.37 | > 90% | –
– | – | O=C(Nc1nc2ccccc2[nH]1)c1cccnc1NCc1ccncc1 | > 100 µM | – | > 100 µM | – | 1.69 | > 90% | –
– | – | O=C(Nc1ccc(CCN2CCOCC2)cc1)c1cccnc1NCc1ccncc1 | > 100 µM | – | > 100 µM | Non-Toxic | 5.64 | – | –
– | – | COc1cccc(NC(=O)c2cccnc2NCc2ccncc2)c1 | > 100 µM | – | > 100 µM | – | 3.76 | > 90% | –
– | – | COc1ccc(CN(C)C(=O)c2cccnc2NCc2ccncc2)cc1OC | > 100 µM | – | > 100 µM | – | 9.58 | > 90% | –
